From PubChem BioAssay
The source made the active and inactive calls.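 Rule for the calls: active = current rise at least 3 SD above the untreated control mean in each of two repeat wells; inactive = the rest.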

Biological target: Potassium voltage-gated channel subfamily KQT member 1 (Homo sapiens) (UniProt P51787)
Assay: KCNQ1 activators by electrophysiology – IonWorks patch clamp, KCNQ1-CHO cells, orthogonal assay for KCNQ1 potentiator project, confirmation (AID 493184)
Details: automated patch clamp current, at 10 µM
Method in brief: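 Test system: KCNQ1-expressing CHO cells. Medium: pH 7.4 external bath. Probe or stimulus: voltage step from -90 mV holding to +40 mV, 2,000 ms. Compound: 10 µM final, single point. Detection: automated perforated-patch electrophysiology. Read-out: percent current increase versus pre-compound level. Repeats: two replicates.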

Potassium voltage-gated channel subfamily KQT member 1 (Homo sapiens), sequence (P51787 whole entry, looked up): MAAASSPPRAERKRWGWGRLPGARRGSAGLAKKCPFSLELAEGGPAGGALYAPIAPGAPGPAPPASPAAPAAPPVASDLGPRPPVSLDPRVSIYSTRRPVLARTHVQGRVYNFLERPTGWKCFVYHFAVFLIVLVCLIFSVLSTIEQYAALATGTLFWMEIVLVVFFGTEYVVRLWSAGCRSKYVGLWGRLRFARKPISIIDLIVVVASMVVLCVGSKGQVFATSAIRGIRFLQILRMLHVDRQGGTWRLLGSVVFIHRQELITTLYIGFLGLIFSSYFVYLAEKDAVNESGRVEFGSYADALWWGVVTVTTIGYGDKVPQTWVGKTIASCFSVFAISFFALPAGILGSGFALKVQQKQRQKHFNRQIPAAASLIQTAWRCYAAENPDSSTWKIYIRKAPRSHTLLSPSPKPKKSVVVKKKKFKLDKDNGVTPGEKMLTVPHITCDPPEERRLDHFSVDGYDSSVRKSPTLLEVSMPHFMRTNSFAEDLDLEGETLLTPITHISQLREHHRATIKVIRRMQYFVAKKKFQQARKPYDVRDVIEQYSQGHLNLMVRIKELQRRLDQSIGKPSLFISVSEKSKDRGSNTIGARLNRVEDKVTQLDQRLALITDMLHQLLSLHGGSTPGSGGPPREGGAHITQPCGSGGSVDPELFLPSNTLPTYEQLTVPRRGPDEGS

outcome, inactive:
CCOC(=O)C1CCN(C(=O)COc2cc(C)c(Br)c(C)c2)CC1
S=c1[nH]cc(Cc2ccccc2)s1
COC(=O)C1=C(C(=O)OC)[C@@H]2N(C)c3ccccc3[C@@]23C[C@@H](C(=O)OC)N(C(=O)c2ccc(Br)cc2)C3=N1
Oc1c(CN2CCN(c3ccccn3)CC2)cc(Cl)c2cccnc12
N=c1sccn1CC(=O)N1N=C(c2ccc(Cl)cc2)CC1c1ccco1 (centres undefined)
CC(/C=N/n1c(-c2ccc(Cl)cc2)n[nH]c1=S)=C\c1ccco1
C#CCOCCOCCOCCNc1nc(N2CCN(C(=O)C([C@@H](C)CC)n3cc(C(N)Cc4ccc(O)cc4)nn3)CC2)nc(N2CCN(C(=O)[C@H](CCC(=O)O)n3cc(C(N)CC(C)C)nn3)CC2)n1 (some centres undefined)
COc1ccc(C(=O)NC(=S)NNC(=O)c2ccc3ccccc3n2)cc1
CCCCNC(=S)NC(=O)c1ccc([N+](=O)[O-])cc1
O=C(Nc1ccc(N2CCN(c3ccc(O)cc3)CC2)cc1)Oc1ccccc1
CCCOc1ccc(-c2c(=O)n(O)c3ccccc3[n+]2[O-])cc1
Cc1ccc(OCC(=O)NC(=S)Nc2ccc(Br)cn2)cc1
Cc1cccc(C(=O)NC(=S)NNC(=O)COc2ccc(Cl)cc2)c1
O=C(NC(=S)N1CCCc2ccccc21)c1ccccc1
Cc1ccc(-n2c(=S)[nH]c3c(oc4ccccc43)c2=O)cc1C
COCCn1c(SCC(=O)NCc2ccc3c(c2)OCO3)nnc1C(C)C
Cc1cc(C)c(NC(=O)c2cn3c4c(c(N5CCN(C)CC5)c(F)cc4c2=O)OCC3C)c(C)c1 (centres undefined)
CCn1c(SCC(=O)NC(=O)NCc2ccco2)nc2sc(C)c(C)c2c1=O
O=C(CNC(=O)C(c1ccccc1)c1ccccc1)N/N=C/c1ccc(O)cc1O
CCN(CC)c1ccc(Nc2cc3n(c(=O)n2)CCc2cc(OC)c(OC)cc2-3)cc1
CCCCn1c(=S)[nH]c2ncccc2c1=O
CCN(CC)C(=O)c1[nH]cnc1C(=O)NCC(=O)OC(C)(C)C
O=Cc1ccccc1OCCCOc1cccc2cccnc12
CCCCCn1c(=O)c(F)cn(Cc2ccc(OC)c([N+](=O)[O-])c2)c1=O
O=C(NC(=S)N(Cc1ccccc1)Cc1ccccc1)c1ccccc1F
COc1cccc(OCC(=O)NNC(=O)C(=O)Nc2cccc(C)c2)c1
COc1ccc(-c2csc(N(CCCN(C)C)C(=O)c3ccccc3Cl)n2)cc1
c1ccc2c(OCCCCN3CCOCC3)cccc2c1
CNc1ccccc1C(=O)OC(C)C(=O)Nc1ccc(Cl)cn1 (centres undefined)
CON/C=N/C(=S)Nc1ncc(C(F)(F)F)cc1Cl
COc1cccc(C(=O)Nc2nc(-c3ccccc3)c(-c3ccccc3)o2)c1
Cc1[nH]n(-c2ccc(Cl)cc2)c(=O)c1/C=N/c1nnc(-c2ccccc2)s1
C#CC1(NC(=O)NCCCC)CCCCC1
O=C(NC(=S)Nc1ccc(N2CCCCC2)c(Cl)c1)c1cccs1
Oc1c(Br)cc(Cl)cc1C=Nc1ccccc1Br
Cc1cccc(N=Cc2cc(Br)cc(Cl)c2O)c1
Cc1ccc(-c2ccnc(=S)[nH]2)cc1
CCn1c(CSc2nc3ccccc3n2C)nc2ccccc21
CCC1CCC2(CC1)NC(CO)(CO)CO2 (centres undefined)
